For four molecules, inhibition and t1/2 results are on record in ChEMBL document CHEMBL3352788, “Characterization of selective exosite-binding inhibitors of matrix metalloproteinase 13 that prevent articular cartilage degradation in vitro” (J Med Chem, 2014).

Broadly, the inhibition is the share of the control response that was lost under treatment.

SMILES strings stand for the structures.

One series addresses CYP3A4 (Homo sapiens, UniProt P08684). The series can be described thus: Inhibition of CYP3A4 (unknown origin) using midazolam substrate at 20 uM. The following applies: probe midazolam. Type of series: ADME. In short, it runs like this: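 Human liver microsomes with probe substrate and an NADPH-regenerating system in 0.1 M potassium phosphate pH 7.4 at 37 °C, run in duplicate. Inhibitor at 0–20 μM (0–2.5 μM for one compound), eight concentrations. Reactions were stopped with acetonitrile/formic acid containing isotope-labelled internal standard, and metabolite area ratios were compared with and without inhibitor. IC50 was taken by linear interpolation between bracketing concentrations.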

The next series relates to Liver microsome. The series can be described thus: Half life in rat liver microsomes by LC-MS/MS analysis. Type of series: ADME. In short, it runs like this: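 Compound at 1 μM with 1 mg/mL liver microsomes in 100 mM potassium phosphate pH 7.4 at 37 °C with shaking. Reaction started with 1 mM NADPH (final). Aliquots were taken at 0, 5, 10, 20, 40 and 60 min and quenched in acetonitrile. Parallel incubations without NADPH were run.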
Background: Liver microsomes are a subcellular fraction often used to study metabolism.

For series [1], the target named is Urokinase-type plasminogen activator (Homo sapiens) (UniProt P00749). The series can be described thus: Inhibition of recombinant human uPA using GRTSSVEP substrate at up to 5 uM after 3 hrs. Summed up: (§1)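 In this microfluidic protease panel, enzyme and compound were preincubated 30 min at 25 °C. The peptide substrate was added and the reaction was incubated 3 h at 25 °C, then quenched (SDS, EDTA, iodoacetate). Activity was read as % substrate converted to product. Dose–response was singlicate, 12-point 3-fold dilutions spanning 5 μM to 0.028 nM. IC50 was the concentration leaving 50% activity relative to no-compound control.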

The target in the next series is T1, Caspase-3 (Homo sapiens) (UniProt P42574).
T1 sequence (whole entry): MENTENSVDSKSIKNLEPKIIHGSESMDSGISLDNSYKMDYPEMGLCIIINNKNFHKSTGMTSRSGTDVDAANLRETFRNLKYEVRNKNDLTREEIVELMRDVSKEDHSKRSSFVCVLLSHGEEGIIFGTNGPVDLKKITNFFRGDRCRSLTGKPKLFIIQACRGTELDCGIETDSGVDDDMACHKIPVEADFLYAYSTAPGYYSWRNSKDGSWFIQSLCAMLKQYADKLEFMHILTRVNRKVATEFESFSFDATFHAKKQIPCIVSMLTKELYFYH
The series can be described thus: Inhibition of recombinant human caspase 3 using DEVDAA substrate at up to 5 uM after 3 hrs. Summed up:
(§2)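 Outsourced microfluidic protease panel. Compound was preincubated with each protease for 30 min at 25 °C, then peptide substrate was added for 3 h at 25 °C and quenched with SDS/EDTA/iodoacetate. Substrate-to-product conversion was measured on LabChip. Compounds were tested singly in a 12-point 3-fold dilution series, top 20 μM (5 μM for two reference compounds).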

Another series deals with T2, Caspase-6 (Homo sapiens) (UniProt P55212).
T2 sequence (whole entry): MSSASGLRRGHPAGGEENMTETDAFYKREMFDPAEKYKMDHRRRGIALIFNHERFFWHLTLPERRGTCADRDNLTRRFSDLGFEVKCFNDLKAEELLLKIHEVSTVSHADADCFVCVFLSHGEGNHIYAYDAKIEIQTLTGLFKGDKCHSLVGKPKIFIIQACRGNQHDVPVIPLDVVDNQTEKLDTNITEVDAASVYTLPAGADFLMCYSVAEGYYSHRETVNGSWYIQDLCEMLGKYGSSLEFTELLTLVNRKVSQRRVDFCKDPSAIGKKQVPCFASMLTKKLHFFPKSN
The series can be described thus: Inhibition of recombinant human caspase 6 using VEHDGG substrate at up to 5 uM after 3 hrs. Summed up:
as §2

In another series the target is T3, Caspase-1 (Homo sapiens) (UniProt P29466).
T3 sequence (whole entry): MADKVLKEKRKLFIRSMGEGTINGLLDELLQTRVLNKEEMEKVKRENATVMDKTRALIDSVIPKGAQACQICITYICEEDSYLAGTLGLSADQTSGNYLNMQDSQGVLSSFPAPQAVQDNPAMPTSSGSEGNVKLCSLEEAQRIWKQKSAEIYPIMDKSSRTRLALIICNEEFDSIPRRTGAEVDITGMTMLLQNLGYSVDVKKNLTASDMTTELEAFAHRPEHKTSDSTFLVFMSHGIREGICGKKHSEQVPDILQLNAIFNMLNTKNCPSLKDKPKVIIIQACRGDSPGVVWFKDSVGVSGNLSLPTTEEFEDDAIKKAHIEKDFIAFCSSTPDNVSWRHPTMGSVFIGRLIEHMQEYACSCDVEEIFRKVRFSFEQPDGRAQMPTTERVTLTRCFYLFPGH
Nature of the series: Inhibition of recombinant human caspase 1 using WEHDGPKR substrate at up to 5 uM after 3 hrs. In short, it runs like this:
as §2

Another series addresses T4, Caspase-7 (Homo sapiens) (UniProt P55210).
T4 sequence (whole entry): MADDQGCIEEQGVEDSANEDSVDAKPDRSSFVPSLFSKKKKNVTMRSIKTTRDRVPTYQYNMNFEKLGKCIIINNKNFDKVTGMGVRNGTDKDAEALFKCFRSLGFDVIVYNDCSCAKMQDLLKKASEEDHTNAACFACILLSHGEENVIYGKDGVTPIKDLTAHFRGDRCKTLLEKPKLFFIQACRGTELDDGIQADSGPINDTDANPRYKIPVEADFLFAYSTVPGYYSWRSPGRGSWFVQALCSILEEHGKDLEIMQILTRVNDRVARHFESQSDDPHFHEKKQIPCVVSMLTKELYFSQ
The series can be described thus: Inhibition of recombinant human caspase 7 using DEVDAA substrate at up to 5 uM after 3 hrs. In short, it runs like this: as §2

For series [2], the target named is Procathepsin L (Homo sapiens) (UniProt P07711). Nature of the series: Inhibition of recombinant human cathepsin L using GGALRAG substrate at up to 5 uM after 3 hrs. In short, it runs like this:
as §1

For a further series, the target named is T5, Caspase-5 (Homo sapiens) (UniProt P51878).
T5 sequence (whole entry): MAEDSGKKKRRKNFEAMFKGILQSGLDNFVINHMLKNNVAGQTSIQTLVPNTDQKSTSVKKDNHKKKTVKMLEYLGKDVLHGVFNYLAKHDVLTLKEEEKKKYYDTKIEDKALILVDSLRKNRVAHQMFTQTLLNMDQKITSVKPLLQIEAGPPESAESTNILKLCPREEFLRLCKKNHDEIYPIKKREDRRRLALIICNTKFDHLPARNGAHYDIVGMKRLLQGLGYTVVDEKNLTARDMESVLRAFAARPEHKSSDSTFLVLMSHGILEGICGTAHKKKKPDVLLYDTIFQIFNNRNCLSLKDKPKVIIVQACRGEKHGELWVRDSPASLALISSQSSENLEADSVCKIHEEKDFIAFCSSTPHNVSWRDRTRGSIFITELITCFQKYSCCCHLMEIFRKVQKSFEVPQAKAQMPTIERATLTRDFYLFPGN
The series can be described thus: Inhibition of recombinant human caspase 5 using LEHDGP substrate at up to 5 uM after 3 hrs. In short, it runs like this: as §2

Series [3] addresses Beta-secretase 1 (Homo sapiens) (UniProt P56817). Nature of the series: Inhibition of recombinant human BACE1 using SEVNLDAEFRKKRR substrate at up to 5 uM after 3 hrs. Summed up: as §2

Sequence of Procathepsin L (Homo sapiens) (P07711 114-333 limits assumed): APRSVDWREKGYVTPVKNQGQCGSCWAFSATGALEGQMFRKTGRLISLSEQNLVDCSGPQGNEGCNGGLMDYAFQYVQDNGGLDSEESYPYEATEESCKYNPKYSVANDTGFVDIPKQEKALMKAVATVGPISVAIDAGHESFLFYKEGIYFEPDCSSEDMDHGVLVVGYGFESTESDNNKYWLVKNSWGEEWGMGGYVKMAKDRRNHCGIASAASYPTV
Sequence of Beta-secretase 1 (Homo sapiens) (P56817 whole entry): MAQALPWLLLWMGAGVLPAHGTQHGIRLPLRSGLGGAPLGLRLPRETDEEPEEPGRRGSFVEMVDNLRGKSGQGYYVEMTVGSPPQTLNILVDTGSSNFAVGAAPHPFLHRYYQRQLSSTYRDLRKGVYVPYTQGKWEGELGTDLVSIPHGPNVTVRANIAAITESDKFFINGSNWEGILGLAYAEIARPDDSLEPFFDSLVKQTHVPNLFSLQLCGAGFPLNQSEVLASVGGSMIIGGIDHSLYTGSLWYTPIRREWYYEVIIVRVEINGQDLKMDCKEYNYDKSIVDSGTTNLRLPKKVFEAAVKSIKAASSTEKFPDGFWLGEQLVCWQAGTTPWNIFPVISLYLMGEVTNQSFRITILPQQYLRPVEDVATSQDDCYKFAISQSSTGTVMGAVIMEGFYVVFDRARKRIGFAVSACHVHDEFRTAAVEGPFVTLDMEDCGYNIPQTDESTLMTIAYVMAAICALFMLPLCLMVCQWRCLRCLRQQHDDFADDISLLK
Sequence of CYP3A4 (P08684 whole entry): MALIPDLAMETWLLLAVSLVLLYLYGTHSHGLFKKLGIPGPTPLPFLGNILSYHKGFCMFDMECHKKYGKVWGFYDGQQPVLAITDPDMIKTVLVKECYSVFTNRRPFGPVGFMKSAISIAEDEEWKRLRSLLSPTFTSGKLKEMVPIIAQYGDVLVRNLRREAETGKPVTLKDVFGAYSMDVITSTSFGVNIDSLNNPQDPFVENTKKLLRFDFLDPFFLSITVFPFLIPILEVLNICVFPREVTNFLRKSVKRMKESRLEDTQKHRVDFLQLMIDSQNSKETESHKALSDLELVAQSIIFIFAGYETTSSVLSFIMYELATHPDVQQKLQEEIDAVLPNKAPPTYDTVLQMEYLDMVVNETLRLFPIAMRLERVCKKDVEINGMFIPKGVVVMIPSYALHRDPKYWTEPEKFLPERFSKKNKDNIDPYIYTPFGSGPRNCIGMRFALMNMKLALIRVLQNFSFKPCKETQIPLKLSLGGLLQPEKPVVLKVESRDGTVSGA

Regarding `COC(=O)c1ccc(CSc2nc3c(c(=O)[nH]2)CCC3)cc1`, the inhibition at 20 µM on CYP3A4 is below 50%. Further, the t1/2 in the series on Liver microsome was 1.8 min.

Consider `Cc1cc(CNC(=O)c2cc(C(=O)NCc3ccc(F)c(C)c3)ncn2)ccc1F`, for which the inhibition (in series [1]; on Caspase-3 (Homo sapiens); at Caspase-6 (Homo sapiens); at Caspase-1 (Homo sapiens); on Caspase-7 (Homo sapiens); in series [2]) was below 10% each time. Besides, the inhibition (on Caspase-5 (Homo sapiens); in [3]) was below 10% each time. This molecule also yielded an inhibition at 20 µM on CYP3A4 below 50%.

Regarding `Cn1c(=O)n(Cc2ccc(C(=O)O)cc2)c(=O)c2cc(C#CCc3ccccc3)ccc21`, the inhibition (in series [1]; at Caspase-3 (Homo sapiens); on Caspase-6 (Homo sapiens); on Caspase-1 (Homo sapiens); at Caspase-7 (Homo sapiens); in [2]) was below 10% in each case. Further, the inhibition (at Caspase-5 (Homo sapiens); in series [3]) was below 10% throughout.

Regarding `Oc1nc(SCc2ccc(Cl)cc2)nc2c1CCC2`, the t1/2 with Liver microsome is on record as 6.8 min.
